Test results from ChEMBL document CHEMBL1126599, “Specific sequestering agents for the actinides. 21. Synthesis and initial biological testing of octadentate mixed catecholate-hydroxypyridinonate ligands” (J Med Chem, 1993).

Legend:
[1] = Removal of 238-Plutonium(IV) in urine after 0-4 h; type: ADME, tissue-based
In short: (§1)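 Mice received plutonium(IV)-238 citrate iv. At 1 h, normally fed mice got ligand at 30 μmol kg-1 in 0.14 M NaCl by ip injection, then water only. Each five-mouse group was housed in one metabolic cage to collect urine and feces. Mice were killed at 24 h. Pu was expressed as % of injected dose, normalized to 100% recovery. Kidneys and excreta were pooled per group. Saline-injected controls were killed at 24 h.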

Mus musculus [2] = species on record: Mus musculus; assay: Percent of injected 238-Plutonium(IV) in mice kidneys at 24 h; type: ADME, organism-based, Kidney; details: in vivo; in short: as §1
[3] = Removal of 238-Plutonium(IV) in feces at 24 h; type: ADME; in short: as §1
Mus musculus [4] = species on record: Mus musculus; assay: Percent of injected 238-Plutonium(IV) in mice liver at 24 h; type: ADME, organism-based; details: in vivo; in short: as §1
[5] = Removal of 238-Plutonium(IV) in gastrointestinal (GI) contents at 24 h; type: ADME; in short: as §1
Mus musculus [6] = species on record: Mus musculus; assay: Percent of injected 238-Plutonium(IV) in mice soft tissue at 24 h; type: ADME, organism-based; details: in vivo; in short: as §1
Mus musculus [7] = species on record: Mus musculus; assay: Percent of injected 238-Plutonium(IV) in mice whole body at 24 h; type: ADME, organism-based; details: in vivo; in short: as §1
[8] = Removal of 238-Plutonium(IV) in urine after 4-24 h; type: ADME, tissue-based; in short: as §1
Mus musculus [9] = species on record: Mus musculus; assay: Percent of injected 238-Plutonium(IV) in mice skeleton at 24 h; type: ADME, organism-based; details: in vivo; in short: as §1
[10] = Removal of 238-Plutonium(IV) in urine after 0-24 h; type: ADME, tissue-based; in short: as §1
[11] = Removal of 238-Plutonium(IV) in urine after 0-24 hr (orally administered); type: ADME, tissue-based; details: po; in the assay text read “4-24 hr” for “0-24 hr”
In short: (§2)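 Mice were fasted 18 h and given plutonium(IV)-238 citrate iv. At 3 min, ligand at 30 μmol kg-1 in 0.14 M NaCl was given by gastric intubation, with a little food at 4 h. Urine (0–4 h, 4–24 h) and feces were collected per five-mouse group in a metabolic cage. Mice were killed at 24 h. Tissue and GI Pu was expressed as % injected dose, normalized to 100% recovery. Kidneys and excreta were pooled per group. Fasted controls were included.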

Mus musculus [12] = assay: Percent of injected 238-Plutonium(IV) in mice kidneys at 24 hr (orally administered); type: ADME, organism-based, Kidney; details: in vivo, po; in short: as §2
[13] = Removal of 238-Plutonium(IV) in gastrointestinal (GI) contents at 24 hr (orally administered); type: ADME; details: po; in short: as §2
Mus musculus [14] = assay: Percent of injected 238-Plutonium(IV) in mice liver at 24 hr (orally administered); type: ADME, organism-based; details: in vivo, po; in short: as §2
[15] = Removal of 238-Plutonium(IV) in urine after 0-4 hr (orally administered); type: ADME, tissue-based; details: po; in short: as §2
Mus musculus [16] = assay: Percent of injected 238-Plutonium(IV) in mice whole body at 24 hr (orally administered); type: ADME, organism-based; details: in vivo, po; in short: as §2
Mus musculus [17] = assay: Percent of injected 238-Plutonium(IV) in mice soft tissue at 24 hr (orally administered); type: ADME, organism-based; details: in vivo, po; in short: as §2
Mus musculus [18] = assay: Percent of injected 238-Plutonium(IV) in mice skeleton at 24 hr (orally administered); type: ADME, organism-based; details: in vivo, po; in short: as §2
[19] = Removal of 238-Plutonium(IV) in feces at 24 hr (orally administered); type: ADME; details: po; in short: as §2
[20] = Removal of 238-Plutonium(IV) in urine after 4-24 hr (orally administered); type: ADME, tissue-based; details: po; in short: as §2
Mus musculus [21] = assay: Percent of injected 238-Plutonium(IV) in mice kidney at 24 hr (orally administered); type: ADME, organism-based; details: in vivo, po; in short: as §2
[22] = Removal of 238-Plutonium(IV) in urine at 4-24 hr (orally administered); type: ADME, tissue-based; details: po; in short: as §2
[23] = Removal of 238-Plutonium(IV) in urine at 0-4 hr (orally administered); type: ADME, tissue-based; details: po; in short: as §2
[24] = Removal of 238-Plutonium(IV) in urine 0-4 h (orally administered); type: ADME; details: po; in short: as §2
[25] = Removal of 238-Plutonium(IV) in urine 4-24 hr (orally administered); type: ADME; details: po; in short: as §2

Row | Structure (SMILES) | ID [1] [%] | ID (Mus musculus [2]) [%] | ID [3] [%] | ID (Mus musculus [4]) [%] | ID [5] [%] | ID (Mus musculus [6]) [%] | ID (Mus musculus [7]) [%] | ID [8] [%] | ID (Mus musculus [9]) [%] | ID (Mus musculus [12]) [%] | ID [13] [%] | ID (Mus musculus [14]) [%] | ID [15] [%] | ID (Mus musculus [16]) [%] | ID (Mus musculus [17]) [%] | ID (Mus musculus [18]) [%] | ID [19] [%] | also measured
1 | O=C(NCCCN(CCCCN(CCCNC(=O)c1cc(S(=O)(=O)O)cc(O)c1O)C(=O)c1cc(S(=O)(=O)O)cc(O)c1O)C(=O)c1cc(S(=O)(=O)O)cc(O)c1O)c1cc(S(=O)(=O)O)cc(O)c1O | 58 | 0.9 | 0.4 | 25 | 2.9 | 2.8 | 35 | 4 | 6.7 | – | – | – | – | – | – | – | – | –
2 | O=C(NCCCN(CCCCN(CCCNC(=O)c1cccc(O)c1O)C(=O)c1cccc(O)c1O)C(=O)c1cccc(O)c1O)c1cccc(O)c1O | – | 4.3 | 28 | 26 | 8.6 | 5.1 | 53 | – | 18 | – | – | – | – | – | – | – | – | ID [10]: 9.4%
3 | O=C(NCCCN(CCCCN(CCCNC(=O)c1cccc(O)c1O)C(=O)c1cccc(=O)n1O)C(=O)c1cccc(O)c1O)c1cccc(O)c1O | 9.1 | 3.1 | 43 | 12 | 12 | 4 | 33 | 3.1 | 13 | 3 | 1.8 | 43 | 8.3 | 82 | 4.5 | 30 | 4.5 | ID [11]: 2.3%
4 | O=C(NCCCN(CCCCN(CCCNC(=O)c1cccc(=O)n1O)C(=O)c1cccc(=O)n1O)C(=O)c1cccc(=O)n1O)c1cccc(=O)n1O | 23 | 0.2 | 21 | 8.9 | 36 | 1.6 | 18 | 2 | 7.5 | – | 1.4 | 11 | 23 | 24 | 1.3 | 12 | 50 | ID [20]: 2.7%; ID (Mus musculus [21]): 0.1%
5 | O=C(O)c1ccc(C(=O)NCCCN(CCCCN(CCCNC(=O)c2ccc(C(=O)O)c(O)c2O)C(=O)c2ccc(C(=O)O)c(O)c2O)C(=O)c2ccc(C(=O)O)c(O)c2O)c(O)c1O | 44 | 2.6 | 4.8 | 11 | 12 | 4.8 | 29 | 4.6 | 11 | 1.5 | 1 | 19 | – | 56 | 3.9 | 32 | 3.3 | ID [22]: 9.5%; ID [23]: 30%
6 | O=C(NCCCN(CCCCN(CCCNC(=O)c1cccc(O)c1O)C(=O)c1cccc(=O)n1O)C(=O)c1cccc(=O)n1O)c1cccc(O)c1O | 7.9 | 2 | 31 | 21 | 20 | 2.4 | 37 | 4.1 | 12 | 3.3 | 1.9 | 35 | – | 68 | 4.7 | 26 | 13 | ID [24]: 12%; ID [25]: 4%
